Consider 9 compounds from ChEMBL document CHEMBL1135662, “Effects of isoprenoid analogues of SDB-ethylenediamine on multidrug resistant tumor cells alone and in combination with chemotherapeutic drugs” (J Med Chem, 2002).

Structures can show the parent of a compound that is named as a salt. Some results are limits rather than exact numbers.

The species entered for series [1] is Homo sapiens. As to the kind of experiment: Cytotoxicity against cell line mS/0.5 and pgp determined by MTT test. Type of series: functional.
Series [2] can be described thus: Intracellular uptake of drug in presence of ADM and absence of VRPin HET-SR-2SC-LNM cell line. The note with it: Mesocricetus auratus.
Series [3] can be described thus: Intracellular uptake of drug in presence of 3H VBL and in absence of VRP in 2SC/20 cell line. The note with it: Mesocricetus auratus.
Series [4] in a line: Intracellular uptake of drug in presence of ADM and VRP in 2SC/20 cell line. Particulars: Mesocricetus auratus.
The nature of series [5]: Index of sensitisation (IS)in presence of VBL and HET-SR-2SC-LNM. Type of series: functional. The method, boiled down:
(§1)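 HET-SR-2SC-LNM or 2SC/20 cells exposed for 72 h to a vinblastine or adriamycin dose series, alone or with modulator at 5 µM. IC50 by MTT (540 nm). IS is the mean IC50 with the drug alone divided by the mean IC50 with drug plus modulator. Four repeats.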

Series [6] concerns K562. Put plainly: Cytotoxicity against cell line K562 determined by MTT test. Type of series: functional, cell-based. The note with it: Homo sapiens. In short, it runs like this:
(§2)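 MTT assay after 72 h exposure, in duplicate. Human lung carcinoma COR L23/P and its adriamycin-selected MRP-mediated subline COR L23/R seeded at 5×10^3 per 200 µL. K562 leukemia cells and K562 transduced with human MDR1 (not drug-selected) seeded at 3×10^4 per 200 µL. Non-fibroblast lines grown in RPMI-1640 with 5% FBS. MTT 3 h, read at 540 nm. Mean ± SE of three experiments.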

Series [7] is described as follows: Intracellular uptake of drug in presence of 3H VBL and absence of VRPin HET-SR-2SC-LNM cell line. Particulars: Mesocricetus auratus.
Series [8] in a line: Cytotoxicity against cell line McA RH 7777/0.4 and Pgp determined by MTT test. Type of series: functional. Particulars: Rattus norvegicus, McA-RH7777.
In series [9] the test system is K562. As to the kind of experiment: Cytotoxicity against cell line K562i/S9 and pgp determined by MTT test. The format is functional, cell-based. Particulars: Homo sapiens. The method, boiled down: as §2
Series [10] can be described thus: Intracellular uptake of drug in presence of ADM and in absence of VRP in 2SC/20 cell line. The note with it: Mesocricetus auratus.
The nature of series [11]: Index of sensitisation (IS)in presence of VBL and 2SC/2O. Type of series: functional. In short, it runs like this:
as §1

Series [12] is described as follows: Index of sensitisation (IS)in presence of ADM and 2SC/2O. The format is functional. In short, it runs like this: as §1
Series [13] can be described thus: Intracellular uptake of drug in presence of 3H VBL and VRP in 2SC/20 cell line. Particulars: Mesocricetus auratus.
Series [14] in a line: Intracellular uptake of drug in presence of 3H VBL and VRP in HET-SR-2SC-LNM cell line. Particulars: Mesocricetus auratus.
Series [15] is described as follows: Intracellular uptake of drug in presence of ADM and VRP in HET-SR-2SC-LNM cell line. The note with it: Mesocricetus auratus.
Series [16] in a line: Index of sensitisation (IS)in presence of ADM and HET-SR-2SC-LNM. Type of series: functional. In short, it runs like this: as §1
The nature of series [17]: Cytotoxicity against cell line 2SC/20 of hamster determined by MTT test. The note with it: Mesocricetus auratus.
Series [18] is described as follows: Cytotoxicity against HET-SR-2SC-LNM cell line of hamster determined by MTT test. The note with it: Mesocricetus auratus.
Series [19] can be described thus: Partition coefficient (logP). Type of series: physicochemical. The note with it: octanol/water.
A short description of series [20]: Cytotoxicity against cell line COR/L23P determined by MTT test. Type of series: functional. The note with it: Homo sapiens. The method, boiled down: (§3)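 MTT assay after 72 h exposure, in duplicate. Human lung carcinoma COR L23/P and its adriamycin-selected MRP-mediated subline COR L23/R seeded at 5×10^3 per 200 µL. K562 leukemia cells and K562 transduced with human MDR1 (not drug-selected) seeded at 3×10^4 per 200 µL. MTT 3 h, read at 540 nm. Mean ± SE of three experiments.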

Series [21] is described as follows: Cytotoxicity against cell line HET-SR-2SC-LNM determined by MTT test. The note with it: Mesocricetus auratus.
Series [22] can be described thus: Cytotoxicity against cell line McA RH 7777 determined by MTT test. The note with it: Rattus norvegicus, McA-RH7777. Type of series: functional.
The species entered for series [23] is Homo sapiens. Put plainly: Cytotoxicity against cell line mS determined by MTT test. Type of series: functional.
The nature of series [24]: Cytotoxicity against cell line […] and MRP determined by MTT test. The format is functional. The note with it: Homo sapiens. In short, it runs like this: as §3
Series [25] can be described thus: Cytotoxicity against cell line 2SC/20 determined by MTT test. Particulars: Mesocricetus auratus.
Series [26] in a line: Inhibitory concentration against the growth of 2SC/20 cell line after 72 hr of drug exposure by MTT test. Particulars: Mesocricetus auratus.
The nature of series [27]: Inhibitory concentration against the growth of HET-SR-2SC-LNM cell line after 72 hr of drug exposure by MTT test. The note with it: Mesocricetus auratus.
The nature of series [28]: Inhibitory concentration against the growth of 2SC/20 cell line after 72 hr of drug exposure by MTT test. Type of series: functional, Cricetulus griseus. The method, boiled down:
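Syrian hamster embryo fibroblasts (parental line or its colchicine-selected Pgp-positive 2SC/20 subline), grown in DMEM with 5% FBS at 37 °C, 5% CO2; selective agent withdrawn 2 days before use. (3–4) × 10³ cells per well, treated 16 h after plating, exposed 72 h. MTT (2 mg/mL solution) added for 3 h, formazan dissolved in acidified DMSO, absorbance read at 540 nm.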

Series [29] in a line: Inhibitory concentration against the growth of HET-SR-2SC-LNM cell line after 72 hr of drug exposure by MTT test. Type of series: functional, Cricetulus griseus.
Series [30] in a line: Index of sensitisation (IS) calculated as mean IC50 for cells incubated with VBL and of HET-SR-2SC-LNM. The format is functional. In short, it runs like this:
as §1

Series [31] is described as follows: Index of sensitisation (IS) calculated as mean IC50 for cells incubated with VBL and of 2SC/2O. Type of series: functional. In short, it runs like this:
as §1

Series [32] is described as follows: Index of sensitisation (IS) calculated as mean IC50 for cells incubated with ADM and of HET-SR-2SC-LNM. Type of series: functional. The method, boiled down:
as §1

The nature of series [33]: Index of sensitisation (IS) calculated as mean IC50 for cells incubated with ADM and of 2SC/2O. The format is functional. In short, it runs like this: as §1
A short description of series [34]: Cytotoxicity against cell line HET-SR-2SC-LNM of hamster determined by MTT test. Particulars: Mesocricetus auratus.
A short description of series [35]: Cytotoxicity against cell line COR/L23R and MRP determined by MTT test. The note with it: Homo sapiens, COR-L23/R. Type of series: functional. The method, boiled down:
as §2

For `COc1ccc(CCN(C)CCCC(C#N)(c2ccc(OC)c(OC)c2)C(C)C)cc1OC` (configuration not stated) [VERAPAMIL HYDROCHLORIDE], the IC50 turned out to be 230 µM in the series filed under Homo sapiens [1], 100 µM in the series with K562 [6], 470 µM in series [8] and 100 µM in the series on K562 [9]. Further, the drug uptake was determined as 235 pmol/30 min in series [2]; 10 pmol/mg protein in series [3]; 289 pmol/30 min in series [4]; 22 pmol/mg protein in series [7]; 132 pmol/30 min in series [10]; 23 pmol/mg protein in [13]. In addition, the drug uptake in series [14] was 29 pmol/mg protein; in series [15] it was 310 pmol/30 min. The IS in series [5] was determined as 4; in series [11] it was 11; in [12] it was 11; in series [16] it was 2.

As to `COc1ccc(CNCCNCc2ccc(OC)c(OC)c2)cc1OC`, the IC50 in series [17] is 470 µM; in series [18], 520 µM. This compound also had a logP in series [19] of 3.78.

For the compound `COc1ccc(CNCCN(C/C=C(\C)CC/C=C(\C)CC/C=C(\C)CC/C=C(\C)CC/C=C(\C)CC/C=C(\C)CC/C=C(\C)CC/C=C(\C)CCC=C(C)C)Cc2ccc(OC)c(OC)c2)cc1OC`, the IC50 in the series filed under Homo sapiens [1] is 45 µM; in series [20], greater than 200 µM; with K562 [6] it was 250 µM; in series [8], 55 µM; in series [21], 80 µM; with K562 [9], 250 µM. Besides, the IC50 in series [22] was 65 µM; in the series filed under Homo sapiens [23], 86 µM; in series [24] it was greater than 200 µM; in [25] it was 20 µM. Also, the IS amounted to 1 in series [5], 4 in series [11], 6 in series [12] and 2 in [16].

`CC[C@]1(O)C[C@@H]2CN(CCc3c([nH]c4ccccc34)[C@@](C(=O)OC)(c3cc4c(cc3OC)N(C)[C@H]3[C@@](O)(C(=O)OC)[C@H](OC(C)=O)[C@]5(CC)C=CCN6CC[C@]43[C@@H]65)C2)C1` [VINBLASTINE]: the IC50 in [26] was 0.246 µM; in series [27], 0.018 µM.

Consider BLEOMYCIN, for which the IC50 in [28] was found to be 0.517 µM; in series [29], 0.519 µM.

`COc1cccc2c1C(=O)c1c(O)c3c(c(O)c1C2=O)C[C@@](O)(C(=O)CO)C[C@@H]3O[C@H]1C[C@H](N)[C@H](O)[C@H](C)O1` [DOXORUBICIN]: the IC50 in series [26] worked out at 0.62 µM; in series [27], 0.052 µM.

Regarding `COc1ccc(CNCCN(C/C=C(\C)CC/C=C(\C)CCC=C(C)C)Cc2ccc(OC)c(OC)c2)cc1OC`, the IS in [30] is on record as 6; in series [31] it was 12; in series [32], 2; in [33], 12. Moreover, the IC50 is 13 µM in [17] and 35 µM in [21].

`COc1cc2c(c(OC)c1OC)-c1ccc(OC)c(=O)cc1[C@@H](NC(C)=O)CC2` [COLCHICINE]: the values for the IC50 in series [26] and in series [27] were 0.5 µM and 0.025 µM, respectively.

`COc1ccc(CNCCN(C/C=C(\C)CCC=C(C)C)Cc2ccc(OC)c(OC)c2)cc1OC.Cl`: the IC50 was 18 µM in the series listed under Homo sapiens [1]; 25 µM in [20]; 125 µM in the series with K562 [6]; 10 µM in series [17]; 20 µM in [8]; 125 µM in the series on K562 [9]. In addition, the IC50 was found to be 55 µM in series [22], 40 µM in the series filed under Homo sapiens [23], 15 µM in series [34] and 13 µM in series [35]. Besides, the IS is listed as 8 in [30], 11 in [31], 2 in series [32] and 12 in series [33]. In addition, the lipophilicity (logP) in [19] is 4.51.
